Drawing on ChEMBL document CHEMBL3272355, “Structure--activity relationships in cephalosporins prepared from penicillins. 1. 7beta-Acylamino derivatives of 3-benzyl- and 3-(3-pyridylmethyl)ceph-3-em-4-carboxylic acids” (1977), this text covers MIC for 3 compounds.

The subject of assay [1] is Staphylococcus aureus. In words: Antibacterial activity against Staphylococcus aureus Oxford assessed as growth inhibition after 18 hrs by serial dilution method. It counts as functional. An outline of the steps:
(§1)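 Agar dilution MIC: serial dilutions in nutrient agar, each spot-inoculated with 0.001 mL of undiluted overnight broth culture. MIC read after 18 h incubation at 37 °C.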

The subject of assay [2] is Staphylococcus aureus. In words: Antibacterial activity against beta-lactamase producing benzylpenicillin-resistant Staphylococcus aureus Russell assessed as growth inhibition after 18 hrs by serial dilution method. It counts as functional.
The subject of another assay is Escherichia coli. Description: Antibacterial activity against Escherichia coli assessed as growth inhibition after 18 hrs by serial dilution method. It counts as functional. Put shortly: as §1
Another assay relates to Salmonella typhi. Description: Antibacterial activity against Salmonella typhi assessed as growth inhibition after 18 hrs by serial dilution method. It counts as functional, Salmonella enterica subsp. enterica serovar Typhi. Conditions: Salmonella enterica.
Another assay concerns Shigella sonnei. In words: Antibacterial activity against Shigella sonnei assessed as growth inhibition after 18 hrs by serial dilution method. It is filed as functional. An outline of the steps: as §1
Another assay relates to Klebsiella aerogenes. Description: Antibacterial activity against Klebsiella aerogenes assessed as growth inhibition after 18 hrs by serial dilution method. It counts as functional. Put shortly:
as §1

The next assay concerns Proteus mirabilis. Description: Antibacterial activity against Proteus mirabilis assessed as growth inhibition after 18 hrs by serial dilution method. It counts as functional. Put shortly: as §1

≈ marks a conversion by molar mass, not a printed value. Some results are limits rather than exact numbers.

Turning to `CCSCC(=O)N[C@@H]1C(=O)N2C(C(=O)O)=C(Cc3ccccc3)CS[C@H]12`, the MIC in the assay with Staphylococcus aureus [1] was 0.12 µg/mL (≈ 0.306 µM); in the assay on Staphylococcus aureus [2], 1.25 µg/mL (≈ 3.18 µM); with Escherichia coli it was more than 125 µg/mL; in the assay with Salmonella typhi it was 125 µg/mL (≈ 318 µM); in the assay with Shigella sonnei, more than 125 µg/mL; in the assay with Klebsiella aerogenes, more than 125 µg/mL. Further, the MIC in the assay with Proteus mirabilis is more than 125 µg/mL.

For `O=C(CSc1ccncc1)N[C@@H]1C(=O)N2C(C(=O)O)=C(Cc3cccnc3)CS[C@H]12`, the MIC in the assay with Staphylococcus aureus [1] was less than 0.02 µg/mL; in the assay on Staphylococcus aureus [2], 1 µg/mL (≈ 2.26 µM); in the assay with Escherichia coli, 25 µg/mL (≈ 56.5 µM); in the assay on Salmonella typhi, 10 µg/mL (≈ 22.6 µM); with Shigella sonnei it was 25 µg/mL (≈ 56.5 µM); in the assay on Klebsiella aerogenes it was 5 µg/mL (≈ 11.3 µM). Moreover, the MIC in the assay with Proteus mirabilis was determined as 100 µg/mL (≈ 226 µM).

For the compound `CCSCC(=O)N[C@@H]1C(=O)N2C(C(=O)O)=C(Cc3cccnc3)CS[C@H]12`, the minimal inhibitory concentration (MIC) turned out to be 0.05 µg/mL (≈ 0.127 µM) in the assay on Staphylococcus aureus [1]; 1.25 µg/mL (≈ 3.18 µM) in the assay on Staphylococcus aureus [2]; 50 µg/mL (≈ 127 µM) in the assay on Escherichia coli; 50 µg/mL (≈ 127 µM) with Salmonella typhi; 50 µg/mL (≈ 127 µM) in the assay with Shigella sonnei; 50 µg/mL (≈ 127 µM) in the assay with Klebsiella aerogenes. In addition, in the assay with Proteus mirabilis, the minimum inhibitory concentration (MIC) was 25 µg/mL (≈ 63.5 µM).
